The array DNA melting data of Ke et al. (doi:10.1101/2024.01.08.574731)

Columns and labels:
[1] = folding enthalpy; higher = less favourable; fluorescence melt of hairpins on a sequencing array, two-state fit; conditions: sodium 0.088 M
Outline: (§1)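 Melting temperature and folding enthalpy were obtained by bootstrapped two-state fitting. Fits used Cy3 fluorescence of library hairpins with annealed Cy3 and quencher oligos on a sequenced MiSeq flow cell, imaged in 50 mM Na-HEPES pH 8.0, 25 mM NaCl in 2.5 °C steps up to 60 °C and normalised to pre-quench Cy3 and control constructs. Four replicates were combined by inverse-variance weighting, and fitted temperatures were raised by 9.35 °C to match UV melts.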

[2] = melting temperature; fluorescence melt of hairpins on a sequencing array, two-state fit, raised by 9.35 °C to match UV melts; conditions: sodium 0.088 M
Outline: as §1

Row | Sequence | folding enthalpy [1] [kcal/mol] | Tm [2] [°C]
1 | GTTCGCCCGAAAGGGAAC (((..(((....)))))) | -13.9 | 35.9
2 | GCGAATGGAAACGTTCGC (((((.(....).))))) | -38.4 | 56.7
3 | GATCGAGGCTTCGATC ((((((....)))))) | -41.8 | 57.9
4 | GGTGGCGGAAACGCTACC (((.(((....))).))) | -39.8 | 59.9
5 | GCGTCGCAACGC ((((....)))) | -20 | 56.2
6 | GCGGGGTCCCGC ((((....)))) | -29.3 | 65.1
7 | GGAGCGGGAAACCACTCC ((((.((....)).)))) | -34.7 | 49.2
8 | GATCACTGTGTGATC ((((((...)))))) | -31 | 61.7
9 | GTGTTACGAAAGTACCAC (((.(((....))).))) | -29.4 | 43.2
10 | GGATAGGGAAACCCATCC ((((.((....)).)))) | -29.4 | 39.8
11 | GTCGACGCGAAAGCGGAC (((..(((....)))))) | -12.8 | 45.4
12 | GAACCCGAAAGGGGGTTC ((((((....)))..))) | -25.3 | 56
13 | GTCCTGGGAAACCAAGAC (((.(((....))).))) | -22.4 | 34.5
14 | GCACCCGAAAGGGATTGC ((((((....)))..))) | -18 | 42.3
15 | GATCACGGCGGTGATC ((((((....)))))) | -45.6 | 58.8
16 | GCGCCTCCGAAAGGACGC (((..(((....)))))) | -25.2 | 50.1
17 | GGGCCCGAAAGGGCGCCC ((((((....)))..))) | -9.86 | 58.2
18 | GATCCAGGTATGGATC ((((((....)))))) | -35.1 | 58
19 | CCCCTGAAAAGGGG (((((....))))) | -25.4 | 57.2
20 | GTCCTTGGAAACGAGGAC (((((.(....).))))) | -40.8 | 50.7
21 | GCGTAGCGAAAGCAACGC ((((.((....)).)))) | -21.1 | 66.7
22 | GGTCTCGAAAGAGGTACC ((((((....)))..))) | -19.9 | 35
23 | GCTTGGCGAAAGCAATGC ((.(.((....)).).)) | -12.8 | 38.4

Row | Sequence | folding enthalpy [1] [kcal/mol] | Tm [2] [°C]
24 | GACTCCGGAAACGGGGTC (((.(((....))).))) | -38 | 57.2
25 | GATCAGGTACTGATC ((((((...)))))) | -41.1 | 61.4
26 | GTCTATACGAAAGTAGAC (((..(((....)))))) | -21.8 | 36.7
27 | GATCGTATCCACGATC ((((((....)))))) | -35.3 | 56.9
28 | GCCTGTGGAAACACAGAC (.(((((....))))).) | -15.8 | 42.6
29 | GATCGAAATCTCGATC ((((((....)))))) | -32.7 | 48.7
30 | GCATCGCGAAAGCGCCGC ((..(((....)))..)) | -10.5 | 38
31 | GCCCACGAAAGTGTCGGC ((((((....)))..))) | -19.6 | 48.4
32 | GGTACCCGAAAGGGCACC (((.(((....))).))) | -32.3 | 55.6
33 | GCCCTGCGAAAGCACCGC ((..(((....)))..)) | -7.84 | 32.4
34 | GGCCTCGAAAGAGCTGCC ((((((....)))..))) | -24 | 45
35 | GGACTCGAAAGAGGTCC ((((((....))).))) | -35.2 | 52.4
36 | GTCTTGGGAAACTAAGAC (((((.(....).))))) | -34.9 | 42.8
37 | GCCACCCGAAAGGGAGGC (((.(((....))).))) | -44.3 | 67.8
38 | GGAGGCGAAAGCCGTTCC ((((((....)))..))) | -8.29 | 41.6
39 | GAGTCCGAAAGGAGTCTC ((((((....)))..))) | -25.1 | 54.5
40 | GAAACTGGAAACAGCTTC (((.(((....))).))) | -31.1 | 32.5
41 | GATACCCGAAAGGGATC (((.(((....)))))) | -16.1 | 42.1
42 | GTACCCGCGAAAGCGTAC (((..(((....)))))) | -8.05 | 25.7
43 | GAAACGGGAAACCGCTTC (((.(((....))).))) | -24.2 | 40.4
44 | GCTGTCGAAAGACATAGC ((((((....)))..))) | -16.4 | 45.1
45 | GCAGAGCGAAAGCCATGC (((..((....))..))) | -18.9 | 45.7
46 | GACTTTGGAAACAAAGTC (((((((....))))))) | -44.5 | 57.8

Row | Sequence | folding enthalpy [1] [kcal/mol] | Tm [2] [°C]
47 | GAAATGCGAAAGCAATTC (((.(((....))).))) | -20 | 45.3
48 | GATCGGTTTTCCGATC ((((((....)))))) | -45.1 | 60.1
49 | GTAGCCCGAAAGGGATAC (((.(((....))).))) | -33.7 | 64.3
50 | GCCAAGCCGAAAGGCGGC (((..(((....)))))) | -16.1 | 64.2
51 | GATCCAAGATGGATC ((((((...)))))) | -34 | 49
52 | GCAGTAGGAAACTATTGC (((.(((....))).))) | -26.9 | 42.6
53 | GCTTTGCGAAAGCCAGGC ((.(.((....)).).)) | -10.2 | 38.3
54 | GCTAAGCGAAAGCTAGGC ((..(((....)))..)) | -17.6 | 47.4
55 | GATCGAACTTTCGATC ((((((....)))))) | -35.6 | 53.4
56 | GATGCGCGAAAGCGATC (((.(((....)))))) | -12 | 41.3
57 | GCCCACGGAAACGTGGAC (.(((((....))))).) | -14.1 | 50.6
58 | GATCGGTCGACCGATC ((((((....)))))) | -49.7 | 61.4
59 | GACCCAACGAAAGTTGTC (((..(((....)))))) | -10.5 | 29
60 | GACAGGCGAAAGCCGTC (((.(((....)))))) | -11.3 | 64.9
61 | GAACTTGGAAACAAGTCC (.(((((....))))).) | -16.4 | 36
62 | GGTGCCGAAAGGCTGACC ((((((....)))..))) | -13.9 | 46.8
63 | GTACCGGGAAACCGGTAC (((((((....))))))) | -29.2 | 68.3
64 | GCCTACGAAAGTAAGGC ((((((....))).))) | -31.3 | 56.9
65 | GGATGCGAAAGCAGTTCC ((((((....)))..))) | -14.3 | 36
66 | GGCACATCGAAAGATGCC (((..(((....)))))) | -14.7 | 42.8
67 | GATTGGCGAAAGCCCATC (((.(((....))).))) | -17 | 38.4
68 | GATCGGTAACCGATC ((((((...)))))) | -35.5 | 56.1
69 | GCTCGGCGAAAGCCACGC ((..(((....)))..)) | -11.5 | 43.3

Row | Sequence | folding enthalpy [1] [kcal/mol] | Tm [2] [°C]
70 | GATCCACAGTGGATC ((((((...)))))) | -40.5 | 49.7
71 | GCGGTTCGAAAGAACGC (((.(((....)))))) | -26.8 | 61.2
72 | GTTGGCGAAAGCCATAAC ((((((....)))..))) | -10.2 | 35.7
73 | GGTGACGAAAGTCTTACC ((((((....)))..))) | -15 | 35.8
74 | GCCTTGCGAAAGCACCGC ((..(((....)))..)) | -10.6 | 42.6
75 | CTAATGAAAATTAG (((((....))))) | -7.43 | 26
76 | GCGGATGGAAACATCCAC (.(((((....))))).) | -14.7 | 45.3
77 | GCCGCGCGAAAGCCGGGC (((..((....))..))) | -18.5 | 68.2
78 | GAATACGGAAACGTATTC (((((((....))))))) | -36.5 | 55.7
79 | GAGGTGCGAAAGCACTC (((.(((....)))))) | -10 | 48.3
80 | GGTTGATCGAAAGATACC (((..(((....)))))) | -8.74 | 25.5
81 | GCGGAACGAAAGTTCGC (((.(((....)))))) | -24.4 | 58.9
82 | CTAAGGAAACTTAG (((((....))))) | -10.7 | 29.8
83 | GATCGGTAGCCGATC ((((((...)))))) | -42.2 | 55.4
84 | GTTCCCGAAAGGGCAAC ((((((....))).))) | -14.7 | 40.4
85 | GATCGGCTCCCGATC ((((((...)))))) | -38.4 | 57.8
86 | GGCTACGAAAGTACGGCC ((((((....)))..))) | -23.9 | 46.5
87 | GTTGAAGGAAACTCCAAC ((((.((....)).)))) | -17.5 | 29.5
88 | GGATCCACGAAAGTGTCC (((..(((....)))))) | -12.4 | 28.4
89 | GCGCATGGAAACGTGTGC ((.((.(....).)).)) | -36.7 | 46.6
90 | GATCACAACGGTGATC ((((((....)))))) | -38.7 | 56
91 | GATCACGAAAGTGAATC ((((((....))).))) | -15.8 | 45.6
92 | GATCTATAATAGATC ((((((...)))))) | -21.8 | 38.3
